Experiments:
Type in all cases: functional
[1] = Growth inhibition of human RXF393 cells assessed as cell growth at 10^-4 M after 48 hrs by SRB assay; conditions: RXF 393, 48 h, read-out: Activity
[2] = tested on: NCI-H226; assay: Cytotoxicity against human NCI-H226 cells after 48 hrs by SRB assay; conditions: NCI-H226, 48 h
Summary of the method: (§1)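 NCI 60-cell-line panel of human tumour lines from nine cancer types. Continuous 48 h exposure at five 10-fold dilutions from 10^-4 to 10^-8 M, with 5-FU as positive control. SRB protein stain read spectrophotometrically at time zero, untreated control and each concentration. GI50, TGI and LC50 were derived from the [(Ti−Tz)/(C−Tz)]×100 growth relations, and out-of-range values are given as > or < the tested limits.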

[3] = tested on: SF-268; assay: Growth inhibition of human SF268 cells assessed as cell growth at 10^-6 M after 48 hrs by SRB assay; conditions: SF-268, 48 h, read-out: Activity
[4] = Growth inhibition of human OVCAR5 cells assessed as cell growth at 10^-5 M after 48 hrs by SRB assay; conditions: OVCAR-5, 48 h, read-out: Activity
[5] = tested on: ACHN; assay: Growth inhibition of human ACHN cells assessed as cell growth at 10^-7 M after 48 hrs by SRB assay; conditions: read-out: Activity
Summary of the method: (§2)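 Five-dose NCI panel protocol. Each dose (10^-4 to 10^-8 M, 10-fold steps) was given as 48 h continuous exposure, and protein was measured by SRB staining. Percentage growth at each level is [(Ti−Tz)/(C−Tz)]×100, where Tz is time-zero absorbance and C is untreated control.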

[6] = tested on: SN12C; assay: Growth inhibition of human SN12C cells assessed as cell growth at 10^-5 M after 48 hrs by SRB assay; conditions: read-out: Activity
[7] = tested on: NCI-H23; assay: Growth inhibition of human NCI-H23 cells assessed as cell growth at 10^-6 M after 48 hrs by SRB assay; conditions: NCI-H23, 48 h, read-out: Activity
[8] = Growth inhibition of human Hs578T cells assessed as cell growth at 10^-5 M after 48 hrs by SRB assay; conditions: Hs-578T, read-out: Activity
[9] = tested on: MDA-MB-468; assay: Growth inhibition of human MDA-MB-468 cells assessed as cell growth at 10^-5 M after 48 hrs by SRB assay; conditions: MDA-MB-468, 48 h, read-out: Activity
[10] = tested on: SF-268; assay: Growth inhibition of human SF268 cells assessed as cell growth at 10^-4 M after 48 hrs by SRB assay; conditions: SF-268, 48 h, read-out: Activity
[11] = tested on: MDA-MB-468; assay: Cytotoxicity against human MDA-MB-468 cells after 48 hrs by SRB assay; conditions: MDA-MB-468, 48 h; summary of the method: as §1
[12] = tested on: NCI-H226; assay: Growth inhibition of human NCI-H226 cells assessed as cell growth at 10^-4 M after 48 hrs by SRB assay; conditions: NCI-H226, 48 h, read-out: Activity
[13] = tested on: HT-29; assay: Growth inhibition of human HT-29 cells assessed as cell growth at 10^-6 M after 48 hrs by SRB assay; conditions: HT-29, 48 h, read-out: Activity
[14] = tested on: SK-OV-3; assay: Growth inhibition of human SKOV3 cells assessed as cell growth at 10^-8 M after 48 hrs by SRB assay; conditions: SK-OV-3, 48 h, read-out: Activity
[15] = tested on: RPMI-8226; assay: Growth inhibition of human RPMI8226 cells assessed as cell growth at 10^-7 M after 48 hrs by SRB assay; conditions: RPMI-8226, 48 h, read-out: Activity
[16] = tested on: SK-MEL-5; assay: Growth inhibition of human SK-MEL-5 cells assessed as cell growth at 10^-5 M after 48 hrs by SRB assay; conditions: SK-MEL-5, 48 h, read-out: Activity
[17] = tested on: K562; assay: Growth inhibition of human K562 cells assessed as cell growth at 10^-7 M after 48 hrs by SRB assay; conditions: K562, 48 h, read-out: Activity
[18] = tested on: CAKI-1; assay: Growth inhibition of human CAKI-1 cells assessed as cell growth at 10^-5 M after 48 hrs by SRB assay; conditions: CAKI-1, 48 h, read-out: Activity; summary of the method: as §2
[19] = tested on: SW-620; assay: Growth inhibition of human SW620 cells assessed as cell growth at 10^-5 M after 48 hrs by SRB assay; conditions: SW-620, 48 h, read-out: Activity
[20] = tested on: HT-29; assay: Cytotoxicity against human HT-29 cells after 48 hrs by SRB assay; conditions: HT-29, 48 h; summary of the method: as §1
[21] = tested on: A498; assay: Growth inhibition of human A498 cells assessed as cell growth at 10^-6 M after 48 hrs by SRB assay; conditions: A498, 48 h, read-out: Activity; summary of the method: as §2
[22] = Growth inhibition of human LOXIMVI cells assessed as cell growth at 10^-4 M after 48 hrs by SRB assay; conditions: LOX IMVI, read-out: Activity
[23] = tested on: NCI-H322M; assay: Growth inhibition of human NCI-H322M cells assessed as cell growth at 10^-8 M after 48 hrs by SRB assay; conditions: read-out: Activity
[24] = tested on: SF-268; assay: Growth inhibition of human SF268 cells assessed as cell growth at 10^-7 M after 48 hrs by SRB assay; conditions: SF-268, 48 h, read-out: Activity
[25] = Growth inhibition of human HCC2998 cells assessed as cell growth at 10^-5 M after 48 hrs by SRB assay; conditions: HCC 2998, 48 h, read-out: Activity
[26] = Growth inhibition of human HOP92 cells assessed as cell growth at 10^-5 M after 48 hrs by SRB assay; conditions: HOP-92, 48 h, read-out: Activity
[27] = Growth inhibition of human OVCAR8 cells assessed as cell growth at 10^-5 M after 48 hrs by SRB assay; conditions: OVCAR-8, 48 h, read-out: Activity
[28] = Growth inhibition of human LOXIMVI cells assessed as cell growth at 10^-7 M after 48 hrs by SRB assay; conditions: LOX IMVI, read-out: Activity
[29] = tested on: HCT-116; assay: Cytotoxicity against human HCT116 cells after 48 hrs by SRB assay; conditions: HCT-116, 48 h; summary of the method: as §1
[30] = tested on: M14; assay: Growth inhibition of human M14 cells assessed as cell growth at 10^-8 M after 48 hrs by SRB assay; conditions: M14, 48 h, read-out: Activity
[31] = Growth inhibition of human HCT15 cells assessed as cell growth at 10^-5 M after 48 hrs by SRB assay; conditions: HCT-15, 48 h, read-out: Activity
[32] = read-out: LC50 (the source's name)
[33] = read-out: pLC50 (the source's name) (converted)

Compound Cc1ccc(-c2nc3ccc(Cl)cc3c(=O)n2/N=C/c2ccccc2)cc1 has a growth at 100 µM [1] of 19%, a GI50 ([2]; read-out: GI50) of 5.14 µM and a CC50 [2, 32] of over 100 µM. For the same compound, the TGI ([2]; read-out: TGI) was over 100 µM, the GI50 ([2]; read-out: pGI50 (converted)) was 5.13 µM and the CC50 [2, 33] was over 100 µM. The TGI ([2]; read-out: pTGI) was over 100 µM, the growth at 1 µM [3] was 90% and the growth at 10 µM [4] was 74%. For the same compound, the growth at 0.1 µM [5] was 88%, the growth at 10 µM [6] was 51% and the growth at 1 µM [7] was 87%. The growth at 10 µM [8] was 3%, the growth at 10 µM [9] was 65% and the growth at 100 µM [10] was 36%. It also gave a GI50 ([11]; read-out: GI50) of 57.6 µM, an LC50 ([11]; read-out: LC50) of over 100 µM and a TGI ([11]; read-out: TGI) of over 100 µM. For the same compound, the GI50 ([11]; read-out: pGI50 (converted)) was 57.5 µM, the LC50 ([11]; read-out: pLC50 (converted)) was over 100 µM and the TGI ([11]; read-out: pTGI) was over 100 µM. The growth at 100 µM [12] was 18%, the growth at 1 µM [13] was 94% and the growth at 0.01 µM [14] was 98%. It also gave a growth at 0.1 µM [15] of 94%, a growth at 10 µM [16] of 57% and a growth at 0.1 µM [17] of 97%. For the same compound, the growth at 10 µM [18] was 38%, the growth at 10 µM [19] was 67% and the GI50 ([20]; read-out: GI50) was 60.2 µM. It also gave an LC50 ([20]; read-out: LC50) of over 100 µM, a TGI ([20]; read-out: TGI) of over 100 µM and a GI50 ([20]; read-out: pGI50 (converted)) of 60.3 µM. For the same compound, the LC50 ([20]; read-out: pLC50 (converted)) was over 100 µM, the TGI ([20]; read-out: pTGI) was over 100 µM and the growth at 1 µM [21] was 85%. The growth at 100 µM [22] was 48%, the growth at 0.01 µM [23] was 87% and the growth at 0.1 µM [24] was 88%. For the same compound, the growth at 10 µM [25] was 96%, the growth at 10 µM [26] was 43% and the growth at 10 µM [27] was 30%. It also gave a growth at 0.1 µM [28] of 93%, a GI50 ([29]; read-out: GI50) of 5.51 µM and a CC50 [29, 32] of over 100 µM. The TGI ([29]; read-out: TGI) was over 100 µM, the GI50 ([29]; read-out: pGI50 (converted)) was 5.5 µM and the CC50 [29, 33] was over 100 µM. For the same compound, the TGI ([29]; read-out: pTGI) was over 100 µM, the growth at 0.01 µM [30] was 95% and the growth at 10 µM [31] was 79%.

— ChEMBL document CHEMBL3259728, “Design, synthesis and biological evaluation of some novel substituted quinazolines as antitumor agents” (2014)
